Blank lines part the entries; values can stand above or below the compound they belong to.
Columns and labels:
[1] = Dissociation constant, pKa of the compound; assay type: physicochemical
How it was run: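 pKa was measured by potentiometric titration; calculated pKa values were also given from a pKa database.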

[2] = Bioavailability in Wistar albino rat; assay type: ADME, organism-based; settings: in vivo
[3] = Half life in Beagle dog at 1 mg/kg, iv; assay type: ADME, organism-based, Canis lupus familiaris; set-up: dose 1 mg/kg, route intravenous; settings: in vivo
[4] = AUC in Sprague-Dawley rat at 0.3 mg/kg, po; assay type: ADME, organism-based; set-up: dose 0.3 mg/kg, route oral; settings: plasma
[5] = AUC in Sprague-Dawley rat at 1 mg/kg, po; assay type: ADME, organism-based; set-up: dose 1 mg/kg, route oral; settings: plasma
[6] = Oral bioavailability in Beagle dog at 3 mg/kg; assay type: ADME, organism-based, Canis lupus familiaris; settings: in vivo
[7] = Plasma clearance in rhesus monkey at 1 mg/kg, iv; assay type: ADME, organism-based, Macaca mulatta; set-up: dose 1 mg/kg, route intravenous
[8] = AUC in rhesus monkey at 3 mg/kg, po; assay type: ADME, organism-based, Macaca mulatta; set-up: dose 3 mg/kg, route oral; settings: plasma
[9] = Half life in Sprague-Dawley rat at 2 mg/kg, iv; assay type: ADME, organism-based; set-up: dose 2 mg/kg, route intravenous; settings: in vivo
[10] = Plasma clearance in Sprague-Dawley rat at 2 mg/kg, iv; assay type: ADME, organism-based; set-up: dose 2 mg/kg, route intravenous
[11] = Ratio of drug level from cerebrospinal fluid to plasma in rat at 10 mg/kg, po after 9 hrs; assay type: ADME, organism-based, CSF/Plasma; set-up: dose 10 mg/kg, route oral
How it was run: (§1)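 Rats given a single oral 10 mpk dose; brain, plasma and CSF levels measured; brain/plasma and CSF/plasma concentration ratios taken at 9 h after oral dosing.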

[12] = Cmax in Beagle dog at 3 mg/kg, po; assay type: ADME, organism-based, Canis lupus familiaris; set-up: dose 3 mg/kg, route oral; settings: in vivo
[13] = AUC in Beagle dog at 3 mg/kg, po; assay type: ADME, organism-based, Canis lupus familiaris; set-up: dose 3 mg/kg, route oral; settings: plasma
[14] = Cmax in Sprague-Dawley rat at 1 mg/kg, po; assay type: ADME, organism-based; set-up: dose 1 mg/kg, route oral; settings: in vivo
[15] = AUC in Sprague-Dawley rat at 10 mg/kg, po; assay type: ADME, organism-based; set-up: dose 10 mg/kg, route oral; settings: plasma
[16] = Oral bioavailability in Sprague-Dawley rat at 10 mg/kg; assay type: ADME, organism-based; settings: in vivo
[17] = Half life in rhesus monkey at 1 mg/kg, iv; assay type: ADME, organism-based, Macaca mulatta; set-up: dose 1 mg/kg, route intravenous; settings: in vivo
[18] = Cmax in Sprague-Dawley rat at 10 mg/kg, po; assay type: ADME, organism-based; set-up: dose 10 mg/kg, route oral; settings: in vivo
[19] = Oral bioavailability in rhesus monkey at 3 mg/kg; assay type: ADME, organism-based, Macaca mulatta; settings: in vivo
[20] = Ratio of drug level from brain to plasma in rat at 10 mg/kg, po after 9 hrs; assay type: ADME, organism-based; set-up: dose 10 mg/kg, route oral; how it was run: as §1
[21] = Plasma clearance in Beagle dog at 1 mg/kg, iv; assay type: ADME, organism-based, Canis lupus familiaris; set-up: dose 1 mg/kg, route intravenous
[22] = Cmax in rhesus monkey at 3 mg/kg, po; assay type: ADME, organism-based, Macaca mulatta; set-up: dose 3 mg/kg, route oral; settings: in vivo

pKa [1]: 8.7 | bioavailability [2]: 100%
SMILES: CC(C)(C)CCN1CCC(CNC(=O)c2cc(Cl)cc(Cl)c2)CC1

pKa [1]: 7.9
SMILES: CC1(C)C[C@@H](CN2CCC(F)(CNC(=O)c3cc(Cl)cc(Cl)c3)CC2)CCO1

pKa [1]: 8
SMILES: CC(C)(C)C(=O)CN1CCC(CNC(=O)c2cc(Cl)cc(Cl)c2)CC1

pKa [1]: 7.6
SMILES: CC(C)(C)NC(=O)CN1CCC(CNC(=O)c2cc(Cl)cc(Cl)c2)CC1

pKa [1]: 7.9 | half-life [3]: 10.8 h | AUC [4]: 0.01 µM·h | AUC [5]: 0.19 µM·h | bioavailability [6]: 67% | clearance [7]: 9.6 mL/min/kg | AUC [8]: 2.4 µM·h | half-life [9]: 4.9 h | clearance [10]: 41 mL/min/kg | Kp at 9 h [11]: 0.14 | Cmax [12]: 1180 nM | AUC [13]: 9.5 µM·h | Cmax [14]: 33 nM | AUC [15]: 3.1 µM·h | bioavailability [16]: 30% | half-life [17]: 4.6 h | Cmax [18]: 432 nM | bioavailability [19]: 18% | Kp at 9 h [20]: 9 | clearance [21]: 9.1 mL/min/kg | Cmax [22]: 184 nM
SMILES: CC(C)(C)CCN1CC[C@H](CNC(=O)c2cc(Cl)cc(Cl)c2)[C@H](F)C1

pKa [1]: 9.2
SMILES: CC(C)(C)C(O)CN1CCC(CNC(=O)c2cc(Cl)cc(Cl)c2)CC1 (stereo not drawn)

pKa [1]: 6.7
SMILES: CC(C)(C)CCN1CC[C@@H](CNC(=O)c2cc(Cl)cc(Cl)c2)[C@H](F)C1 (relative stereo)
